# Laboratory results taken from ChEMBL document CHEMBL1151755, “Crystal structure of the peroxisome proliferator-activated receptor gamma (PPARgamma) ligand binding domain complexed with a novel partial agonist: a new region of the hydrophobic pocket could be exploited for drug design” (J Med Chem, 2008).
# Activity calls are given as the source filed them. The calls are words filed in the database; no cut-off is given here.
# Legend:
# Assay type in all cases: cell-based
# [1] = biological target: T1, Peroxisome proliferator-activated receptor alpha (Mus musculus) (UniProt P23204); assay: Agonist activity at mouse PPARalpha ligand binding domain expressed in human Hep G2 cells co-transfected with Gal4-DBD by luciferase reporter gene assay relative to Wy 14,643; conditions: HepG2
# T1 sequence (whole entry): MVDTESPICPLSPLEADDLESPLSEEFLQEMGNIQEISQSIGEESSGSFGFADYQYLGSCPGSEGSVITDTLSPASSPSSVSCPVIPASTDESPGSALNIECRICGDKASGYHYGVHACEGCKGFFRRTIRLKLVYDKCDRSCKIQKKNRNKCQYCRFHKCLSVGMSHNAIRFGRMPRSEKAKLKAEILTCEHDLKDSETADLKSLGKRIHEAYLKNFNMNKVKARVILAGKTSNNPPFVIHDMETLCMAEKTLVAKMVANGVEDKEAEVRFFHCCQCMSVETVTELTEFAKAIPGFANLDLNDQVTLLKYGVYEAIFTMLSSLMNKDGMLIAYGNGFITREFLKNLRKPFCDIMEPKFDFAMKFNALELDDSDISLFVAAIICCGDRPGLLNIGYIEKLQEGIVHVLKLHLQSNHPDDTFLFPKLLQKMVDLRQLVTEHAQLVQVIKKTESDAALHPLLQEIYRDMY
# Method in brief: (§1)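 HepG2 cells received the Gal4-receptor LBD construct (50 ng), pGal4UAS-luciferase (100 ng) and pCMVβ (300 ng) by calcium phosphate coprecipitation for 4 h. They were then treated in serum-free DMEM/F-12 with ligand or 0.1% ethanol for 20 h. Luciferase was normalized to β-galactosidase, and efficacy was expressed as percent of the Wy 14,643 maximum (100%). Values are mean ± SEM of 3–5 experiments in triplicate.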
# [2] = biological target: T2, Peroxisome proliferator-activated receptor alpha (Homo sapiens) (UniProt Q07869); assay: Agonist activity at human PPARalpha ligand binding domain expressed in human Hep G2 cells co-transfected with Gal4-DBD by luciferase reporter gene assay relative to Wy 14,643; conditions: HepG2; method in brief: as §1
# T2 sequence (whole entry): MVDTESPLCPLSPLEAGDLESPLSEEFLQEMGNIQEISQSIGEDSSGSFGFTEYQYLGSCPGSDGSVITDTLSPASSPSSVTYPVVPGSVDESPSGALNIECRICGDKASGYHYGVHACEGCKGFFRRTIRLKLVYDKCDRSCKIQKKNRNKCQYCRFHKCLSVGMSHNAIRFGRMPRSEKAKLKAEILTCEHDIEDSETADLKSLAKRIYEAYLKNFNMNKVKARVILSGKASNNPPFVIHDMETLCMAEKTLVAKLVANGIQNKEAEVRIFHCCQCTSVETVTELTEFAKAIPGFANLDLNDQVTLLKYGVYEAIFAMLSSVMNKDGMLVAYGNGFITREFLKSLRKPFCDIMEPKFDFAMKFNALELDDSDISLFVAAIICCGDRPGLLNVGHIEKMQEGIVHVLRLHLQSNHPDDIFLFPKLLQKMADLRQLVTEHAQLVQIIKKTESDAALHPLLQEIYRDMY
# [3] = biological target: T3, Retinoic acid receptor RXR-alpha (Homo sapiens) (UniProt P19793); assay: Increase in transcriptional activity of RXRalpha ligand binding domain expressed in human Hep G2 cells co-transfected with Gal4-DBD by luciferase reporter gene assay; conditions: HepG2
# T3 sequence (whole entry): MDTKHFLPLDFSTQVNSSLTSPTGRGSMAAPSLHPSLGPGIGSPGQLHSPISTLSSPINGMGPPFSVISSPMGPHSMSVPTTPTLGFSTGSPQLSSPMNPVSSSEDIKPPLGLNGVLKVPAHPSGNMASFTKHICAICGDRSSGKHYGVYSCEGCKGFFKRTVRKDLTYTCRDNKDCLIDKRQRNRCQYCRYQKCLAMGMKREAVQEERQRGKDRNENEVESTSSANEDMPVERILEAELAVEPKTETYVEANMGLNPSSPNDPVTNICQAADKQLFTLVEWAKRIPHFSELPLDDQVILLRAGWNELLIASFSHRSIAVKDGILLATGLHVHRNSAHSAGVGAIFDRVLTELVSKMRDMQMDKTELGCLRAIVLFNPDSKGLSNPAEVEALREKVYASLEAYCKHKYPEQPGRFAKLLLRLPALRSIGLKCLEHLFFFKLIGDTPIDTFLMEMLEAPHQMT
# Method in brief: (§2)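 HepG2 cells transfected for 4 h by calcium phosphate coprecipitation with 100 ng pGal4UAS-luciferase, 50 ng Gal4-LBD receptor vector and 300 ng CMV-β-galactosidase plasmid for normalization. Cells were washed in PBS, then refed with serum-free DMEM/F-12 containing penicillin/streptomycin and compound or 0.1% ethanol vehicle for 20 h. Luciferase read-out was normalized to β-galactosidase. Experiments were repeated at least three times.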
# [4] = biological target: Nuclear receptor subfamily 4 group A member 2 (Homo sapiens) (UniProt P43354); assay: Increase in transcriptional activity of Nurr1 ligand binding domain expressed in human Hep G2 cells co-transfected with Gal4-DBD by luciferase reporter gene assay; conditions: HepG2; method in brief: as §2
# [5] = biological target: T4, Thyroid hormone receptor alpha (Homo sapiens) (UniProt P10827); assay: Increase in transcriptional activity of TRalpha ligand binding domain expressed in human Hep G2 cells co-transfected with Gal4-DBD by luciferase reporter gene assay; conditions: HepG2; method in brief: as §2
# T4 sequence (whole entry): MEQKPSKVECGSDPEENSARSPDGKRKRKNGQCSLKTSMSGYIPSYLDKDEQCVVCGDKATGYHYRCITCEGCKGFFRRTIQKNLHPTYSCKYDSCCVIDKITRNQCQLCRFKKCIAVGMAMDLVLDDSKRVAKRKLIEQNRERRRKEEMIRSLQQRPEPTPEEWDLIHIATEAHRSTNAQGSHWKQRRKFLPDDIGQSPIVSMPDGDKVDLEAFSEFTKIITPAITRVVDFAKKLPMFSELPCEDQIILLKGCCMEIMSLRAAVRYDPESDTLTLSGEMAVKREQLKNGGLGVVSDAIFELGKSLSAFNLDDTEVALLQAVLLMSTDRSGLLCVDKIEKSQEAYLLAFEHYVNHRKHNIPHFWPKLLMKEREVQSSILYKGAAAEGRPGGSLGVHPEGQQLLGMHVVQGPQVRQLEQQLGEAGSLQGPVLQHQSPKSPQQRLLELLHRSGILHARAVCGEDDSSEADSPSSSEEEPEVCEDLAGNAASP
# [6] = tested on: HepG2; assay: Increase in transcriptional activity of ROR ligand binding domain expressed in human Hep G2 cells co-transfected with Gal4-DBD by luciferase reporter gene assay; method in brief: as §2
# Sequence of Nuclear receptor subfamily 4 group A member 2 (Homo sapiens) (P43354 whole entry, the tested form may be a part): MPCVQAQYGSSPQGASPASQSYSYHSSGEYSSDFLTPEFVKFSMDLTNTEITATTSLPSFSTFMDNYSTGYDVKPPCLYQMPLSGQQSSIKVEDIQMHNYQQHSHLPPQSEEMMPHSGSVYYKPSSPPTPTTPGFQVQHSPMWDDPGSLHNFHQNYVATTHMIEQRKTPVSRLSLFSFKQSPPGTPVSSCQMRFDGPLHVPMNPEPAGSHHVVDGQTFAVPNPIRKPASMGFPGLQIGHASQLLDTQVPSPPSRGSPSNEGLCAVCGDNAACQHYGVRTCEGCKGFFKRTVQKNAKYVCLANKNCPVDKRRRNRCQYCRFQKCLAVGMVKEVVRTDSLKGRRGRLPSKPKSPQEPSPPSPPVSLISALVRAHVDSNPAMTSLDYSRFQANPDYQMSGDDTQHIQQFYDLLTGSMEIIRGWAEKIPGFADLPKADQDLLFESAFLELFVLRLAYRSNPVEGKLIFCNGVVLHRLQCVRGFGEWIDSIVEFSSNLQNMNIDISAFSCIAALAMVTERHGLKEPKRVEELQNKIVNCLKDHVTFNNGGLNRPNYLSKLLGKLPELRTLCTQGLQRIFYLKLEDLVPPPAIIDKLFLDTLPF
Activity [1],Activity [2],Activity [3],Activity [4],Activity [5],Efficacy [1] [%],Efficacy [2] [%],Structure (SMILES),Activity [6]
inactive,inactive,inactive,inactive,inactive,–,–,O=C(O)[C@@H](Cc1ccccc1)Oc1ccc(-c2ccccc2)cc1,–
–,–,inactive,inactive,inactive,120,100,O=C(O)[C@H](Cc1ccccc1)Oc1ccc(-c2ccccc2)cc1,inactive
